From ChEMBL document CHEMBL4725360, “Optimization of Acetazolamide-Based Scaffold as Potent Inhibitors of Vancomycin-Resistant Enterococcus” (J Med Chem, 2020)
Values after ≈ are worked out from the molar mass of the structure shown. Active and inactive are the calls of the source. No cut-off for these calls is given here.

How the values were obtained:
Enterococcus faecium [1] = test: Antibacterial activity against Enterococcus faecium HM968 incubated for 18 to 20 hrs under aerobic condition by CLSI protocol based broth microdilution assay; assay type: functional; details: time hrs 18-20
Summary of the method: (§1)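 Broth microdilution per CLSI. Strains grown aerobically overnight on trypticase soy agar at 37 °C. Inoculum set to 0.5 McFarland, diluted in trypticase soy broth to about 5 × 10⁵ CFU/mL. Agents serially diluted, plates incubated aerobically at 37 °C for 18–20 h. MIC is the lowest concentration with no visible growth. Compound stocks 10 mg/mL in DMSO.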

Enterococcus faecium [2] = test: Antibacterial activity against Enterococcus faecium NR-31916 incubated for 18 to 20 hrs under aerobic condition by CLSI protocol based broth microdilution assay; assay type: functional; details: time hrs 18-20; summary of the method: as §1
Enterococcus faecium [3] = test: Antibacterial activity against Enterococcus faecium NR-31914 incubated for 18 to 20 hrs under aerobic condition by CLSI protocol based broth microdilution assay; assay type: functional; details: time hrs 18-20; summary of the method: as §1
Enterococcus faecium [4] = test: Antibacterial activity against Enterococcus faecium NR-31971 incubated for 18 to 20 hrs under aerobic condition by CLSI protocol based broth microdilution assay; assay type: functional; details: time hrs 18-20; summary of the method: as §1
Enterococcus faecium [5] = test: Antibacterial activity against Enterococcus faecium NR-31972 incubated for 18 to 20 hrs under aerobic condition by CLSI protocol based broth microdilution assay; assay type: functional; details: time hrs 18-20; summary of the method: as §1
Enterococcus faecium [6] = test: Antibacterial activity against Enterococcus faecium NR-28978 incubated for 18 to 20 hrs under aerobic condition by CLSI protocol based broth microdilution assay; assay type: functional; details: time hrs 18-20; summary of the method: as §1
Enterococcus faecium [7] = test: Antibacterial activity against Enterococcus faecium NR-31903 incubated for 18 to 20 hrs under aerobic condition by CLSI protocol based broth microdilution assay; assay type: functional; details: time hrs 18-20; summary of the method: as §1
Enterococcus faecium [8] = test: Antibacterial activity against Enterococcus faecium NR-32052 incubated for 18 to 20 hrs under aerobic condition by CLSI protocol based broth microdilution assay; assay type: functional; details: time hrs 18-20; summary of the method: as §1
Enterococcus faecalis [9] = test: Antibacterial activity against Enterococcus faecalis HM-335 incubated for 18 to 20 hrs under aerobic condition by CLSI protocol based broth microdilution assay; assay type: functional; details: time hrs 18-20; summary of the method: as §1
Enterococcus faecium [10] = test: Antibacterial activity against Enterococcus faecium NR-32065 incubated for 18 to 20 hrs under aerobic condition by CLSI protocol based broth microdilution assay; assay type: functional; details: time hrs 18-20; summary of the method: as §1
Enterococcus faecium [11] = test: Antibacterial activity against Enterococcus faecium HM965 incubated for 18 to 20 hrs under aerobic condition by CLSI protocol based broth microdilution assay; assay type: functional; details: time hrs 18-20; summary of the method: as §1
Enterococcus faecalis [12] = test: Antibacterial activity against Enterococcus faecalis NR-31975 incubated for 18 to 20 hrs under aerobic condition by CLSI protocol based broth microdilution assay; assay type: functional, organism-based; details: time hrs 18-20; summary of the method: as §1
Enterococcus faecalis [13] = test: Antibacterial activity against Enterococcus faecalis NR-31970 incubated for 18 to 20 hrs under aerobic condition by CLSI protocol based broth microdilution assay; assay type: functional, organism-based; details: time hrs 18-20; summary of the method: as §1
[14] = Cytotoxicity against human Caco2 cells incubated for 2 hrs by MTS assay; assay type: cell-based; details: Caco-2 cells
Summary of the method: (§2)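 Caco-2 cells maintained in DMEM with 10% FBS, non-essential amino acids and penicillin-streptomycin at 37 °C, 5% CO₂. Compound exposure for 2 h in serum-free medium at several concentrations; DMSO-matched controls. Viability expressed relative to DMSO controls (mean ± SD), and CC₅₀ derived.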

Enterococcus faecalis [15] = test: Antibacterial activity against Enterococcus faecalis HM-334 incubated for 18 to 20 hrs under aerobic condition by CLSI protocol based broth microdilution assay; assay type: functional; details: time hrs 18-20; summary of the method: as §1
Caco-2 = test: Cytotoxicity against human Caco2 cells at 128 ug/ml incubated for 2 hrs by MTS assay; assay type: cell-based; details: caco-2, 2 h, dose 128 µg/ml; summary of the method: as §2
Enterococcus faecium [16] = test: Inhibition of carbonic anhydrase in Enterococcus faecium ATCC 700221 assessed as antibacterial activity incubated for 18 to 20 hrs in presence of ambient air by CLSI protocol based broth microdilution assay; details: time hrs 18-20
Summary of the method: (§3)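 CLSI broth microdilution: inoculum about 5 × 10⁵ CFU/mL in trypticase soy broth with serial dilutions of agents. Paired plates incubated at 37 °C for 18–20 h, one set in ambient air ("normal"), the other under 5% CO₂. MIC is the lowest concentration completely inhibiting visible growth.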

Enterococcus faecium [17] = test: Inhibition of carbonic anhydrase in Enterococcus faecium ATCC 700221 assessed as antibacterial activity incubated for 18 to 20 hrs in presence of 5% CO2 by CLSI protocol based broth microdilution assay; details: time hrs 18-20; summary of the method: as §3

With `CN[C@H](CC(C)C)C(=O)N[C@H]1C(=O)N[C@@H](CC(N)=O)C(=O)N[C@H]2C(=O)N[C@H]3C(=O)N[C@H](C(=O)N[C@H](C(=O)O)c4cc(O)cc(O)c4-c4cc3ccc4O)[C@H](O)c3ccc(c(Cl)c3)Oc3cc2cc(c3O[C@@H]2O[C@H](CO)[C@@H](O)[C@H](O)[C@H]2O[C@H]2C[C@](C)(N)[C@H](O)[C@H](C)O2)Oc2ccc(cc2Cl)[C@H]1O` [VANCOMYCIN] the MIC (Enterococcus faecium [1]) was 64 mg/L (≈ 44.2 µM), the MIC (Enterococcus faecium [2]) was > 64 mg/L and the MIC (Enterococcus faecium [3]) was 64 mg/L (≈ 44.2 µM). The MIC (Enterococcus faecium [4]) was 64 mg/L (≈ 44.2 µM), the MIC (Enterococcus faecium [5]) was > 64 mg/L and the MIC (Enterococcus faecium [6]) was 32 mg/L (≈ 22.1 µM). For the same compound, the MIC (Enterococcus faecium [7]) was > 64 mg/L, the MIC (Enterococcus faecium [8]) was 64 mg/L (≈ 44.2 µM) and the MIC (Enterococcus faecalis [9]) was > 64 mg/L. For the same compound, the MIC (Enterococcus faecium [10]) was 64 mg/L (≈ 44.2 µM).

For `CCNc1nnc(S(N)(=O)=O)s1`, the MIC (Enterococcus faecium [11]) was > 64 mg/L.

`CC(C)CC(=O)Nc1nnc(S(N)(=O)=O)s1` gave an MIC (Enterococcus faecium [1]) of 0.125 mg/L (≈ 0.473 µM), an MIC (Enterococcus faecium [2]) of 0.125 mg/L (≈ 0.473 µM) and an MIC (Enterococcus faecium [3]) of 0.25 mg/L (≈ 0.946 µM). For the same compound, the MIC (Enterococcus faecium [4]) was 0.5 mg/L (≈ 1.89 µM), the MIC (Enterococcus faecium [5]) was 0.5 mg/L (≈ 1.89 µM) and the Activity (Enterococcus faecalis [12]) was “Active”. The MIC (Enterococcus faecium [11]) was 0.125 mg/L (≈ 0.473 µM), the Activity (Enterococcus faecalis [13]) was “Active” and the CC50 at 2 h [14] was > 128 mg/L. It also gave an MIC (Enterococcus faecium [6]) of 0.25 mg/L (≈ 0.946 µM), an MIC (Enterococcus faecalis [15]) of 0.5 mg/L (≈ 1.89 µM) and an MIC (Enterococcus faecium [7]) of 0.125 mg/L (≈ 0.473 µM). For the same compound, the Activity (Caco-2) was “Non-Toxic”, the MIC (Enterococcus faecium [8]) was 0.125 mg/L (≈ 0.473 µM) and the MIC (Enterococcus faecalis [9]) was 0.125 mg/L (≈ 0.473 µM). For the same compound, the MIC (Enterococcus faecium [10]) was 0.25 mg/L (≈ 0.946 µM).

`NS(=O)(=O)c1nnc(NC(=O)CN2CCCCC2)s1` showed an MIC (Enterococcus faecium [11]) of 1 mg/L (≈ 3.27 µM).

Compound `CC1CCC(C(=O)Nc2nnc(S(N)(=O)=O)s2)CC1` (stereo not given) has an MIC (Enterococcus faecium [11]) of 0.25 mg/L (≈ 0.821 µM).

For `CCCC(=O)Nc1nnc(S(N)(=O)=O)s1`, the inhibition (Enterococcus faecium [16]) was “Active”, the MIC (Enterococcus faecium [11]) was 0.5 mg/L (≈ 2 µM) and the inhibition (Enterococcus faecium [17]) was “inactive”.

With `NS(=O)(=O)c1nnc(NC(=O)CC2CCC2)s1` the MIC (Enterococcus faecium [11]) was 0.25 mg/L (≈ 0.905 µM).

In the case of `NS(=O)(=O)c1nnc(NCc2ccccc2)s1`, the MIC (Enterococcus faecium [11]) is reported as > 64 mg/L.

For `NS(=O)(=O)c1nnc(NC(=O)C2CCC2)s1`, the inhibition (Enterococcus faecium [16]) was “Active”, the Activity (Enterococcus faecalis [12]) was “Active” and the MIC (Enterococcus faecium [11]) was 0.5 mg/L (≈ 1.91 µM). For the same compound, the Activity (Enterococcus faecalis [13]) was “Active” and the inhibition (Enterococcus faecium [17]) was “inactive”.

For `CC(=O)Nc1ncc(S(N)(=O)=O)s1`, the MIC (Enterococcus faecium [11]) was > 64 mg/L.

`CC1(C(=O)Nc2nnc(S(N)(=O)=O)s2)CCCCC1` gave an MIC (Enterococcus faecium [11]) of 0.25 mg/L (≈ 0.821 µM).

For `NS(=O)(=O)c1nnc(NC(=O)CCc2ccccc2)s1`, the MIC (Enterococcus faecium [1]) was 0.25 mg/L (≈ 0.8 µM), the MIC (Enterococcus faecium [2]) was 0.125 mg/L (≈ 0.4 µM) and the inhibition (Enterococcus faecium [16]) was “Active”. For the same compound, the MIC (Enterococcus faecium [3]) was 0.25 mg/L (≈ 0.8 µM), the MIC (Enterococcus faecium [4]) was 0.125 mg/L (≈ 0.4 µM) and the MIC (Enterococcus faecium [5]) was 0.125 mg/L (≈ 0.4 µM). For the same compound, the MIC (Enterococcus faecium [11]) was 0.06 mg/L (≈ 0.192 µM), the CC50 at 2 h [14] was > 128 mg/L and the MIC (Enterococcus faecium [6]) was 0.5 mg/L (≈ 1.6 µM). For the same compound, the MIC (Enterococcus faecalis [15]) was 0.015 mg/L (≈ 0.048 µM), the MIC (Enterococcus faecium [7]) was 0.25 mg/L (≈ 0.8 µM) and the Activity (Caco-2) was “Non-Toxic”. The inhibition (Enterococcus faecium [17]) was “inactive”, the MIC (Enterococcus faecium [8]) was 0.5 mg/L (≈ 1.6 µM) and the MIC (Enterococcus faecalis [9]) was 0.125 mg/L (≈ 0.4 µM). It also gave an MIC (Enterococcus faecium [10]) of 0.125 mg/L (≈ 0.4 µM).

With `NS(=O)(=O)c1nnc(NC(=O)CCN2CCOCC2)s1` the inhibition (Enterococcus faecium [16]) was “Active”, the MIC (Enterococcus faecium [11]) was 2 mg/L (≈ 6.22 µM) and the inhibition (Enterococcus faecium [17]) was “inactive”.

For `NS(=O)(=O)c1nnc(NC(=O)C2CC2)s1`, the Activity (Enterococcus faecalis [12]) was “Active”, the MIC (Enterococcus faecium [11]) was 2 mg/L (≈ 8.06 µM) and the Activity (Enterococcus faecalis [13]) was “Active”.

For `CC(=O)Nc1ccc(S(N)(=O)=O)cc1`, the MIC (Enterococcus faecium [11]) was > 64 mg/L.

`NS(=O)(=O)c1nnc(NC(=O)c2ccccc2)s1` showed an MIC (Enterococcus faecium [11]) of 2 mg/L (≈ 7.03 µM).

In the case of `CCC(=O)Nc1nnc(S(N)(=O)=O)s1` [PROPAZOLAMIDE], the inhibition (Enterococcus faecium [16]) is reported as “Active”, the MIC (Enterococcus faecium [11]) is reported as 1 mg/L (≈ 4.23 µM) and the inhibition (Enterococcus faecium [17]) is reported as “inactive”.

In the case of `NS(=O)(=O)c1nnc(NC(=O)CN2CCCC2)s1`, the inhibition (Enterococcus faecium [16]) is reported as “Active”, the MIC (Enterococcus faecium [11]) is reported as 1 mg/L (≈ 3.43 µM) and the inhibition (Enterococcus faecium [17]) is reported as “inactive”.

With `CN1CCN(CC(=O)Nc2nnc(S(N)(=O)=O)s2)CC1` the inhibition (Enterococcus faecium [16]) was “Active”, the MIC (Enterococcus faecium [11]) was 8 mg/L (≈ 25 µM) and the inhibition (Enterococcus faecium [17]) was “inactive”.

For `NS(=O)(=O)c1nnc(NC(=O)CC2CC2)s1`, the MIC (Enterococcus faecium [1]) was 0.5 mg/L (≈ 1.91 µM), the MIC (Enterococcus faecium [2]) was 0.25 mg/L (≈ 0.953 µM) and the inhibition (Enterococcus faecium [16]) was “Active”. It also gave an MIC (Enterococcus faecium [3]) of 0.5 mg/L (≈ 1.91 µM), an MIC (Enterococcus faecium [4]) of 0.5 mg/L (≈ 1.91 µM) and an MIC (Enterococcus faecium [5]) of 0.5 mg/L (≈ 1.91 µM). The MIC (Enterococcus faecium [11]) was 0.25 mg/L (≈ 0.953 µM), the CC50 at 2 h [14] was > 128 mg/L and the MIC (Enterococcus faecium [6]) was 1 mg/L (≈ 3.81 µM). The MIC (Enterococcus faecalis [15]) was 0.5 mg/L (≈ 1.91 µM), the MIC (Enterococcus faecium [7]) was 0.25 mg/L (≈ 0.953 µM) and the Activity (Caco-2) was “Non-Toxic”. For the same compound, the inhibition (Enterococcus faecium [17]) was “inactive”, the MIC (Enterococcus faecium [8]) was 0.25 mg/L (≈ 0.953 µM) and the MIC (Enterococcus faecalis [9]) was 0.25 mg/L (≈ 0.953 µM). It also gave an MIC (Enterococcus faecium [10]) of 0.25 mg/L (≈ 0.953 µM).

In the case of `CC(=O)Nc1nnc(S(C)(=O)=O)s1`, the MIC (Enterococcus faecium [11]) is reported as > 64 mg/L.

In the case of `NS(=O)(=O)c1nnc(NCC2CCCCC2)s1`, the MIC (Enterococcus faecium [11]) is reported as > 64 mg/L.

In the case of `CC(C)C(=O)Nc1nnc(S(N)(=O)=O)s1`, the inhibition (Enterococcus faecium [16]) is reported as “Active”, the MIC (Enterococcus faecium [11]) is reported as 1 mg/L (≈ 4 µM) and the inhibition (Enterococcus faecium [17]) is reported as “inactive”.
